According to ChEMBL document CHEMBL5724801, “EUbOPEN Chemogenomics Library - Multiplex” (2024):
Where “and” joins values, the source holds several entries; their conditions need not be identical. Equal entries are not always repeated.

Columns and labels:
[1] = test system: Fibroblast; assay: Multiplex assay against human fibroblast; type: toxicity, cell-based
Procedure, shortened: (§1)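 Live cells carried four stains from seeding: Hoechst33342, BioTracker Green Microtubule Cytoskeleton Dye, MitoTracker Red and Annexin V Alexa Fluor 680. They were imaged on a CQ1 microscope at 37°C and 5% CO2 after compound addition. Using CellPathfinder machine-learning gating, cells were split into Hoechst high-intensity objects or normal cells, normal cells into healthy, pyknosed or fragmented nuclei, and pyknosed cells into mitotic or apoptotic; tubulin, mitochondrial-mass and membrane-permeability phenotypes are per cents of healthy-nucleus cells.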

[2] = test system: HEK-293T; assay: Multiplex assay against HEK293T; type: toxicity, cell-based; conditions: human; procedure, shortened: as §1
[3] = 24 h, 10 µM, compound concentration 10 uM
[4] = 48 h, 1 µM, compound concentration 1 uM
[5] = 48 h, 10 µM, compound concentration 10 uM
[6] = 12 h, 1 µM, compound concentration 1 uM
[7] = 12 h, 10 µM, compound concentration 10 uM
[8] = 24 h, 1 µM, compound concentration 1 uM

Cc1onc(-c2ccccc2Cl)c1C(=O)N(C)c1ccc(Cl)cc1
Population Apoptotic (%) [1, 3]: 20% and 54%
Population Fragmented Nuclei (%) [1, 3]: 16% and 21%
Population Healthy Nuclei (%) [1, 3]: 76% and 55%
Population Hoechst High Intensity Objects (%) [1, 3]: 2% and 4%
Population Membrane Permeable-Phenotype (%) [1, 3]: 1% and 6%
Population Mitochondria Different-Phenotype (%) [1, 3]: 4% and 6%
Population Mitotic Cells (%) [1, 3]: 80% and 45%
Population Normal (%) [1, 3]: 97% and 95%
Population Tubulin-Different-Phenotype (%) [1, 3]: 32% and 59%
Total Cell Count [1, 3]: 134 and 149
Population Apoptotic (%) [1, 4]: 76% and 48%
Population Fragmented Nuclei (%) [1, 4]: 26% and 28%
Population Healthy Nuclei (%) [1, 4]: 62% and 54%
Population Hoechst High Intensity Objects (%) [1, 4]: 9% and 11%
Population Membrane Permeable-Phenotype (%) [1, 4]: 0% and 10%
Population Mitochondria Different-Phenotype (%) [1, 4]: 1% and 6%
Population Mitotic Cells (%) [1, 4]: 23% and 51%
Population Normal (%) [1, 4]: 90% and 88%
Population Pyknosed Nuclei (%) [1, 4]: 10% and 17%
Population Tubulin-Different-Phenotype (%) [1, 4]: 22% and 51%
Total Cell Count [1, 4]: 185 and 188
Population Apoptotic (%) [1, 5]: 44% and 65%
Population Fragmented Nuclei (%) [1, 5]: 25% and 31%
Population Healthy Nuclei (%) [1, 5]: 68% and 55%
Population Hoechst High Intensity Objects (%) [1, 5]: 4% and 1%
Population Membrane Permeable-Phenotype (%) [1, 5]: 0% and 8%
Population Mitochondria Different-Phenotype (%) [1, 5]: 3% and 6%
Population Mitotic Cells (%) [1, 5]: 55% and 35%
Population Normal (%) [1, 5]: 95% and 98%
Population Pyknosed Nuclei (%) [1, 5]: 6% and 12%
Population Tubulin-Different-Phenotype (%) [1, 5]: 34% and 53%
Total Cell Count [1, 5]: 141 and 166
Population Apoptotic (%) [2, 6]: 35% and 37%
Population Fragmented Nuclei (%) [2, 6]: 8% and 3%
Population Healthy Nuclei (%) [2, 6]: 79% and 84%
Population Hoechst High Intensity Objects (%) [2, 6]: 9% and 6%
Population Membrane Permeable-Phenotype (%) [2, 6]: 0%
Population Mitochondria Different-Phenotype (%) [2, 6]: 41% and 59%
Population Mitotic Cells (%) [2, 6]: 64% and 62%
Population Normal (%) [2, 6]: 90% and 93%
Population Pyknosed Nuclei (%) [2, 6]: 12%
Population Tubulin-Different-Phenotype (%) [2, 6]: 25%
Total Cell Count [2, 6]: 375 and 320
Population Apoptotic (%) [2, 7]: 38% and 45%
Population Fragmented Nuclei (%) [2, 7]: 7% and 4%
Population Healthy Nuclei (%) [2, 7]: 79% and 80%
Population Hoechst High Intensity Objects (%) [2, 7]: 12% and 6%
Population Membrane Permeable-Phenotype (%) [2, 7]: 0%
Population Mitochondria Different-Phenotype (%) [2, 7]: 49% and 65%
Population Mitotic Cells (%) [2, 7]: 61% and 54%
Population Normal (%) [2, 7]: 87% and 93%
Population Pyknosed Nuclei (%) [2, 7]: 13% and 14%
Population Tubulin-Different-Phenotype (%) [2, 7]: 43% and 35%
Total Cell Count [2, 7]: 357 and 330
Population Apoptotic (%) [2, 8]: 23% and 42%
Population Fragmented Nuclei (%) [2, 8]: 9% and 5%
Population Healthy Nuclei (%) [2, 8]: 81%
Population Hoechst High Intensity Objects (%) [2, 8]: 5% and 3%
Population Membrane Permeable-Phenotype (%) [2, 8]: 1%
Population Mitochondria Different-Phenotype (%) [2, 8]: 21% and 44%
Population Mitotic Cells (%) [2, 8]: 76% and 57%
Population Normal (%) [2, 8]: 94% and 96%
Population Pyknosed Nuclei (%) [2, 8]: 9% and 12%
Population Tubulin-Different-Phenotype (%) [2, 8]: 14% and 18%
Total Cell Count [2, 8]: 523 and 383
Population Apoptotic (%) [2, 3]: 45% and 29%
Population Fragmented Nuclei (%) [2, 3]: 8% and 7%
Population Healthy Nuclei (%) [2, 3]: 79% and 82%
Population Hoechst High Intensity Objects (%) [2, 3]: 5% and 3%
Population Membrane Permeable-Phenotype (%) [2, 3]: 1% and 0%
Population Mitochondria Different-Phenotype (%) [2, 3]: 32% and 47%
Population Mitotic Cells (%) [2, 3]: 54% and 70%
Population Normal (%) [2, 3]: 94% and 96%
Population Pyknosed Nuclei (%) [2, 3]: 12% and 9%
Population Tubulin-Different-Phenotype (%) [2, 3]: 20%
Total Cell Count [2, 3]: 478 and 413
Population Apoptotic (%) [2, 4]: 21% and 31%
Population Fragmented Nuclei (%) [2, 4]: 14% and 11%
Population Healthy Nuclei (%) [2, 4]: 79% and 82%
Population Hoechst High Intensity Objects (%) [2, 4]: 2%
Population Membrane Permeable-Phenotype (%) [2, 4]: 0% and 1%
Population Mitochondria Different-Phenotype (%) [2, 4]: 11% and 23%
Population Mitotic Cells (%) [2, 4]: 78% and 68%
Population Normal (%) [2, 4]: 97%
Population Pyknosed Nuclei (%) [2, 4]: 6% and 5%
Population Tubulin-Different-Phenotype (%) [2, 4]: 9% and 12%
Total Cell Count [2, 4]: 932 and 620
Population Apoptotic (%) [2, 5]: 33% and 20%
Population Fragmented Nuclei (%) [2, 5]: 14% and 12%
Population Healthy Nuclei (%) [2, 5]: 76% and 81%
Population Hoechst High Intensity Objects (%) [2, 5]: 3%
Population Membrane Permeable-Phenotype (%) [2, 5]: 1% and 0%
Population Mitochondria Different-Phenotype (%) [2, 5]: 16% and 25%
Population Mitotic Cells (%) [2, 5]: 66% and 79%
Population Normal (%) [2, 5]: 96%
Population Pyknosed Nuclei (%) [2, 5]: 8% and 6%
Population Tubulin-Different-Phenotype (%) [2, 5]: 15% and 16%
Total Cell Count [2, 5]: 755 and 652
